Compound activity (PubChem)
SENP7 block: SENP7 protease inhibitors, primary screen, biochemical, luminescence, uHTS; Sentrin-specific protease 7 (Homo sapiens), Q9BQF6; recombinant SENP7, Z-RLRGG-aminoluciferin luminescence, 40 min; inhibition, % at 5 µM; actives 1.5% (n = 330,000); AID 434973, 2010;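 active = inhibition above about 50% at the single test dose, limit read from the data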;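 note: plate controls were DMSO with enzyme for no effect and no enzyme buffer wells for full effect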
SENP1 FRET inh: human SENP1 catalytic domain inhibitors, primary screen, biochemical, FRET, uHTS. Sentrin-specific protease 1 (Homo sapiens), Q9P0U3. recombinant SENP1 catalytic domain, CyPet-SUMO1-YPet FRET cleavage. inhibition, % at 10 µM. actives 0.21% (n = 360,000). AID 624204, 2012;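 active = inhibition at least 30% at 10 µM, raw YFP signal under a set limit, fluorescence ratio 0.5 to 1.5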;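 note: 0% = enzyme with DMSO and 100% = no enzyme wells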
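Test system: hSENP1 catalytic domain, recombinant; Amount: 20 pM final SENP1 enzyme; Medium: Tris pH 8 buffer plus EDTA, NaCl, BME, BSA, NP40, catalase; Schedule: 50 min enzyme reaction, room temperature, light-protected; Technique: FRET fluorescence in CFP and YFP emission channels; Controls: no-enzyme wells low, DMSO-plus-enzyme wells high control.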
SENP8 block-1: SENP8 protease inhibitors, primary screen, biochemical, luminescence; Sentrin-specific protease 8 (Homo sapiens), Q96LD8; purified SENP8, Z-RLRGG-aminoluciferin cleavage; inhibition, % at 10 µM; actives 1.2% (n = 330,000); AID 2540, 2010; in the data active = inhibition above about 50%
SENP8 block-2: human SENP8 protease inhibitors, primary screen, biochemical, fluorescence, Nedd8 protein substrate, uHTS; actives 0.64% (n = 360,000); AID 602440, 2012; inhibition, % at 20 µM; recombinant SENP8; in the data active = inhibition mostly above about 40%, no sharp cut-off; inactive = mostly below about 27%
SENP6 inh: SENP6 protease inhibitors, primary screen, biochemical, luminescence, uHTS. Sentrin-specific protease 6 (Homo sapiens), Q9GZR1. Recombinant SENP6 catalytic domain, aminoluciferin luminescence. inhibition, % at 10 µM. actives 1.8% (n = 330,000);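 active = inhibition above about 50% at the single tested dose, limit read from the data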;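 note: plate controls were DMSO wells with enzyme for no effect and DMSO wells lacking enzyme for full effect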
Target sequence (Q9GZR1 628-1112 limits assumed): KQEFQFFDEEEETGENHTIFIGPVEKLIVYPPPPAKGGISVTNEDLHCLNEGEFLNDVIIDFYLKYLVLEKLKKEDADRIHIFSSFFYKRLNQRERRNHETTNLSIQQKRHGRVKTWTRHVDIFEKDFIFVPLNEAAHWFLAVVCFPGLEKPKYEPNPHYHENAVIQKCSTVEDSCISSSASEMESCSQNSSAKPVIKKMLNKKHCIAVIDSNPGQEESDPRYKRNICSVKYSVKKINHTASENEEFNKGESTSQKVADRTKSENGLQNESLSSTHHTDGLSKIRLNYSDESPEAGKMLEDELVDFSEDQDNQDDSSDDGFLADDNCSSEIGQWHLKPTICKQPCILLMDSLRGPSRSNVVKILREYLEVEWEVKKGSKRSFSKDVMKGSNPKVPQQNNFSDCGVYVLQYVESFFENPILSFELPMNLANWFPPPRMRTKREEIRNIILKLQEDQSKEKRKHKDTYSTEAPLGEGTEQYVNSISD
Numbers without * were called inactive; i = inactive; · = no result given. Only some compounds are listed: those with a hit (about 2.5% of all), similar ones and a draw of the others.

SMILES	SENP7 block	SENP1 FRET inh	SENP8 block-1	SENP8 block-2	SENP6 inh
Cc1c(C(=O)Nc2ccccc2)cnn1-c1ccccc1	26.0	1.3	20.8	25.2	24.8
O=C(O)c1cc(N2N=C(C(F)(F)F)/C(=C/C=C/c3ccco3)C2=O)ccc1Cl	·	32.8*	·	-47.8	·
O=C1N/C(=N/O)S/C1=C/c1cccc([N+](=O)[O-])c1	12.8	1.3	18.6	30.3	57.4*
N#Cc1c(N)sc(=S)c2c1CCN(Cc1ccccc1)C2	79.1*	·	96.4*	·	94.2*
CCOc1ccccc1Nc1nc(-c2sc(NC(=O)c3ccccc3)nc2C)cs1	63.9*	·	58.8*	·	72.4*
O=C1c2cccc3cc([N+](=O)[O-])cc(c23)C(=O)N1CCN1CCCC1	9.6	69.7*	3.9	30.3	11.2
CC(=O)Nc1cccc(NC(=O)c2oc3ccccc3c2C)c1	54.1*	·	23.1	·	38.6
c1ccc(C2=Nc3ccccc3SC2c2nc3ccccc3[nH]2)cc1 (stereo not drawn)	54.5*	·	26.7	·	52.4*
Cc1nc(Sc2ccc(Br)cc2)c(C#N)c(C)c1[N+](=O)[O-]	4.0	1.1	9.5	17.6	-4.9
NC(=S)N/N=C/c1ccc(-c2cccc([N+](=O)[O-])c2)o1	6.3	0.9	-14.9	29.7	-15.0
N/C(=N\OC(=O)COc1ccc(Cl)cc1Cl)c1ccccn1	90.5*	2.2	86.9*	7.5	73.1*
Cc1cccc(Oc2cc([N+](=O)[O-])cc3c2C(=O)Nc2ccccc2O3)c1	1.4	28.0	-3.5	16.0	-20.4
O=C(Oc1ccc(Br)cc1C(=S)N1CCCCC1)c1cc([N+](=O)[O-])cc([N+](=O)[O-])c1	6.6	3.5	2.3	43.8*	-2.2
CC(C)(C)NC(=O)C(CCc1ccccc1)n1c(=O)c(-c2cc3ccccc3[nH]2)nc2ccccc21 (stereo not drawn)	·	-17.4	·	-434.7	·
COC(=O)c1cccc(NC(=O)c2ccc(OC)c(Cl)c2)c1	7.5	-0.2	6.0	11.9	-12.9
O=C(NC1CC2CCC(C1)N2Cc1ccccc1)c1ccccc1Cl (stereo not drawn)	-0.4	-2.9	12.3	0.7	10.3
O=C(N=Nc1ccc(NOC(=O)c2ccccc2Br)cc1)c1ccccc1O	63.0*	·	86.4*	·	91.4*
N/C(=N\OC(=O)c1ccc(Cl)cc1Cl)c1cccnc1	72.3*	0.7	60.7*	6.2	42.0
O=C(OCC(=O)N1CCN(c2ccccc2)CC1)c1cccs1	-1.4	3.4	-10.7	5.5	-10.8
CCC(C)NC(=O)c1ccc(Cl)c(S(=O)(=O)Nc2ccccc2N2CCOCC2)c1 (stereo not drawn)	3.5	1.6	-1.2	10.3	8.2
COc1cc(NC(=O)[C@@H]2O[C@H](CO)[C@@H](O)[C@H]2O)cc(OC)c1OC	·	-0.1	·	3.4	·
CCc1ccc(S(=O)(=O)/N=C2\C=C(Nc3ccc(C(=O)O)cc3)C(=O)c3ccccc32)cc1	63.0*	0.3	93.9*	44.4*	91.8*
CCc1ccc2[nH]c(C(=O)Nc3ccc(Br)c(C)n3)cc2c1	-10.3	-10.4	-10.0	-275.0	-10.5
O=C1C(Nc2ccccc2)=C/C(=N/S(=O)(=O)c2cccs2)c2ccccc21	·	1.9	·	82.8*	·
CCOC(=O)c1cnc(-c2ccccc2)nc1N(C)C	3.1	-1.1	4.6	9.6	18.5
SMILES	SENP7 block	SENP1 FRET inh	SENP8 block-1	SENP8 block-2	SENP6 inh
CCn1nc(C)c(NC(=O)Nc2cccc(Cl)c2Cl)c1C	-12.9	2.2	-4.7	1.6	-20.3
Fc1ccc(CSc2ccc(-c3cccs3)nn2)cc1	12.0	3.2	-13.7	14.9	-17.5
CC1=NN(c2ccccc2)C(=O)/C1=C/C=C/c1ccc(N(C)C)cc1	·	2.2	·	37.5*	·
COc1ccc(C)c2sc(=NC(=O)c3ccc(C(C)=O)cc3)n(C)c12	97.2*	-15.3	81.6*	-305.3	89.0*
CCOc1ccc(S(=O)(=O)Nc2ccc(C(=O)NCc3ccncc3)cc2)cc1	-2.8	-0.7	4.9	17.0	-3.6
O=C(NC(=S)NNC(=O)c1ccccc1O)c1ccc([N+](=O)[O-])cc1	27.7	-0.6	48.7	35.9	76.7*
C[C@H]1CN([C@@H](C)CO)C(=O)CCCn2nncc2CO[C@H]1CN(C)C(=O)Nc1cccc2ccccc12	·	-1.0	·	-7.3	·
